Most compounds without a hit are left out; they make up all but 3.5% or so of the library.
HMGR II inh – inhibitors of class II HMG-CoA reductase from Enterococcus faecalis. 190,000 compounds, 0.41% hits. purified E. faecalis HMGR, NADPH absorbance 340 nm kinetic. inhibition, % at 10 µM;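 active = inhibition above a set limit, the median over all tested compounds plus 3 SD, cut at about 9.5% in these data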;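 note: enzyme runs in reverse so mevalonate oxidation gives rising NADPH absorbance; 0% = complete reaction with DMSO and 100% = background rate lacking mevalonate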
RAM network inh – blocks the yeast RAM network; inhibition, % at 50 µM; 190,000 compounds, 1.8% hits; S. cerevisiae dse1pr::URA3 reporter, 5-FOA growth OD615, 2 d; analog-sensitive cbk1-as2 kinase mutant strain;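 active = inhibition above a set limit, 3 SD over mean compound inhibition, cut at about 8.4% in these data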;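 note: 0% = DMSO-only wells with no growth and 100% = 10 µM 1-NA-PP1 full growth; inhibition rescues growth on 5-FOA so higher OD means more RAM inhibition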
b-catenin transl – alters nuclear translocation of beta-catenin in HeLa cells; immunofluorescence imaging; nuclear translocation activity, % at 5 µM; 190,000 compounds, 0.3% hits; AID 1665;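 active = nuclear translocation activity above 50% at 5 µM, with a well cell count of 50 or more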;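 note: per-cell ratio of nuclear to cytoplasmic median beta-catenin stain intensity; plate controls were DMSO negative control for no effect and GSK-3 inhibitor IX positive control for full effect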
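Test system: HeLa cells, endogenous beta-catenin; Compound: single 5 µM dose plus 0.02–20 µM confirmation series; Times: compound exposure 24 h at 37°C; Signal: fluorescence imaging of beta-catenin antibody stain plus DAPI; Read-out: % activation, nuclear-to-cytoplasmic median beta-catenin signal ratio per cell.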
Yeast growth inh – yeast BB579 growth reduction in restrictive medium; AID 804; S. cerevisiae BB579 growth, OD615, 48 h; 140,000 compounds, 0.51% hits; inhibition, % at 10 µM;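 active = inhibition above a set limit, 3 SD over the mean compound inhibition, cut at about 44% in these data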
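test system = yeast BB579 (DeaD) | buffer or medium = restrictive CSMM-D medium | doses = single compound dose of 10 µM, 0.25% DMSO final | times = 4 h preincubation and 48 h exposure at 30 °C | technique = culture absorbance at 615 nm | benchmarks = amphotericin B 10 µg/mL, positive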
Yeast life ext – extends the lifespan of yeast; S. cerevisiae growth with nicotinamide, OD615; deaD strain in restrictive glucose medium; inhibition of the nicotinamide effect, % at 10 µM; 130,000 compounds, 0.68% hits; AID 775;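 active = inhibition above a set limit, placed 3 SD over the median of all compounds, cut at about 26% in these data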;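 note: 0% = nicotinamide-treated wells and 100% = cells grown without nicotinamide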
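Assay system: engineered S. cerevisiae DeaD replicative-lifespan strain, galactose-grown log-phase cells; medium: restrictive CSMM-D dextrose medium; also added: nicotinamide, 1.5 mM, co-present with compound; schedule: 48 h compound exposure at 30 °C, humidified; detection: absorbance at 615 nm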
MT stabilize HCS – microtubule stabilizers in HeLa cells; HeLa tubulin immunostaining HCS, 24 h; share of cells brighter than vehicle mean+2SD; % tubulin-high responders, % at 10 µM; 200,000 compounds, 0.83% hits; AID 2205;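 active = plate Z-score above 3 for both tubulin-high and condensed-nucleus cell shares, with cell loss under 80%, at 10 µM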;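 note: anti alpha tubulin signal scored within the nucleus-defined area of each cell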
Numbers without * were called inactive; ? = inconclusive; / = no result given.

SMILES	HMGR II inh	RAM network inh	b-catenin transl	Yeast growth inh	Yeast life ext	MT stabilize HCS
CCc1cccc(C)c1NC(=S)NCc1ccc2[nH]c(C)cc2c1	-5	5	0	54*	-2	3
CC(=O)Nc1c(NC(=O)CC#N)[nH]c2c(c1=O)c(=O)n(C)c(=O)n2C	-2	2	0	/	/	1
CCOC(=O)c1cc(C(=O)OCC)c(=O)[nH]c1N1CCCCC1	-6	0	-6	/	/	5
O=C(C1=C(O)/C(=C/c2ccc(O)cc2)CCC1)C(F)(F)F	-4	-2	?	100*	/	3
Cc1nn2c(-c3ccccc3)nnc2c2ccccc12	2	0	/	20	-29	2
O=C(c1cnn2c(C(F)(F)F)cc(-c3ccc(Br)cc3)nc12)N1CCOCC1	1	2	2	-5	-13	3
COCCN(C(=S)Nc1c(C)cc(C)cc1C)C(C)c1cccs1 (stereo not drawn)	5	2	1	/	/	3
O=C(O)c1cc(-c2ccc(Cl)cc2)n(-c2ccccc2)n1	3	-2	-2	/	/	3
Cn1c(NCCCO)nc2c1c(=O)n(Cc1ccccc1F)c(=O)n2C	0	-1	-1	-9	-10	5
CCSC(=Nc1ccccc1)Nc1ccccc1	-3	3	-1	/	/	8
Cc1nn2c(-c3ccccn3)ccnc2c1Cl	-6	1	0	/	/	3
CCOC(=O)c1c(C)[nH]c(C(=O)COC(=O)CCSc2ccccc2)c1C	0	9.5*	/	-49	5	6
O=C(Cc1ccccc1)Nc1cccc(C(=O)O)c1O	2	1	-1	/	/	3
COc1ccccc1N1CCN(c2nc(C)nc3c2oc2ccccc23)CC1	-3	0	81*	-27	-7	20*
COc1cccc(NC(=O)c2cc(C(=O)Nc3cccc(OC)c3)n(C)n2)c1	1	11*	/	-60	6	3
CCOCCCNC(=O)c1cc2sc(Cl)cc2n1CC	-6	0	/	-8	-16	14*
CC1(C)CC(=O)C2=C(C1)OC(N)=C([N+](=O)[O-])C2c1cccs1 (stereo not drawn)	-1	0	-2	-20	28*	4
COc1ccc(NC(=O)Oc2cc(C)ccc2C(C)C)cc1	/	/	-2	/	/	/
CCOC(=O)c1c(NC(=O)CSc2nnc(-c3ccccc3)o2)sc(C(C)=O)c1C	1	2	1	-75	-13	1
Cc1ccc(NC(=O)NNC(=O)Cn2nc(-c3ccccc3)c(-c3ccccc3)c(C#N)c2=O)cc1	4	0	0	-15	-7	27*
COc1ccccc1OCC(=O)n1cc(C(=O)c2cc(Cl)cc(Cl)c2O)cn1	-1	-1	-1	45*	-8	2
CC1CCN(c2nnc(N3CCC(C)CC3)c3ccccc23)CC1	-7	1	2	/	/	2
CCOc1ccc2[nH]c(=O)c(CN(CC3COCCO3)C(=O)c3ccco3)cc2c1 (stereo not drawn)	/	/	-3	/	/	/
Cc1ccc(NC(=O)C(C)N2C(=O)c3ccccc3C2=O)cc1S(=O)(=O)N1CCOCC1 (stereo not drawn)	4	1	-2	/	/	2
Cn1nc(-c2ccccc2)c2ncc(C(F)(F)F)cc21	-3	2	0	/	/	1
SMILES	HMGR II inh	RAM network inh	b-catenin transl	Yeast growth inh	Yeast life ext	MT stabilize HCS
Cc1ccc2nc(/C(C#N)=C/c3cn[nH]c3-c3ccc(F)cc3)[nH]c2c1	3	10*	100*	-32	-11	36*
Cn1c(SCC(=O)Nc2ccc3[nH]c(=O)[nH]c3c2)nnc1-c1ccc(F)cc1	/	/	0	/	/	/
CCOc1ccc2[nH]c(=O)c(CN(Cc3ccccc3OC)C(=O)c3ccccc3)cc2c1	-5	3	-2	0	-6	24*
Cc1onc(-c2ccccc2)c1C(=O)N/N=C/c1cc(Br)c(Br)o1	2	3	/	-40	0	4
CC1CCCC(NC(=O)COC(=O)COc2ccccc2Cl)C1C (stereo not drawn)	11*	3	-3	/	/	3
NC(=O)c1cccc(C(N)=O)n1	-4	-2	-4	/	/	2
N#Cc1ccccc1OCC(=O)NC(=O)NCc1ccco1	/	/	1	/	/	/
O=C(CSc1nnc(-c2ccco2)c(-c2ccco2)n1)c1ccccc1	0	10*	-1	/	/	2
C[C@]12CCC(=O)C=C1CC[C@@H]1[C@@H]2C(=O)C[C@@]2(C)[C@H]1CC[C@]2(O)C(=O)CO	0	1	/	-6	0	3
Cc1ccc(S(=O)(=O)N2CCC(=O)N(C(COCc3cccc(C(F)(F)F)c3)Cc3ccccc3)CC2)cc1 (stereo not drawn)	-2	9.8*	/	-42	20	4
O=C(O)c1cc(-c2ccccc2)n(-c2ccccc2C(=O)O)n1	9.6*	-1	3	-17	-12	3
C#CC1(NC(=O)NCCCC)CCCCC1	-3	0	0	/	/	3
Cc1ccc(OCC(=O)NC(=S)Nc2ccc(Br)cn2)cc1C	-5	9.5*	-5	/	/	4
CCC(=O)Nc1sc2c(c1C#N)CCC2	-1	2	-2	/	/	1
CCOc1ccc(Cc2n[nH]c(=S)n2Cc2ccccc2)cc1	0	1	6	/	/	8
Cc1ccc(Cn2ncc3c(N4CCN(c5ccccc5C)CC4)ncnc32)cc1	-4	10*	-1	-36	-5	2
Cc1nn2c3ccccc3nc2c2ccccc12	0	1	/	79*	-12	1
CCOc1ccc2[nH]c(=O)c(CN(Cc3ccc(F)cc3)C(=O)c3ccco3)cc2c1	0	4	-4	-68	-12	47*
CC(=O)N1CC2(C)CN(C(C)=O)CC(C)(C1)C2	22*	2	2	-13	-9	3
COc1ccc(C(=O)Nc2cccc(OC(=O)c3ccc(C)c(C)c3)c2)cc1	-4	8	0	-43	-5	22*
CCc1ccc(NC(=O)C(=O)NCCOc2ccccc2Cl)cc1	-4	4	3	/	/	26*
CCOC(=O)/C(C#N)=C1/C(=O)N(Cc2ccccc2)c2ccccc21	15*	4	0	/	/	2
CCOC(=O)/C(C#N)=C1/C=Cc2ccccc2N1CC	-3	1	-2	-34	-13	1
